# Most compounds without a hit are left out; they make up all but 2.3% or so of the library.
# GPR7 antag: human neuropeptides B/W receptor 1 antagonism; GPR7-expressing cells, fluorescence antagonist assay; AID 1861; 290,000 compounds, 1.1% hits; inhibition, % at 4.4 µM; in the data active = inhibition above about 16%, passing the limit was not always enough;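 note: cells stimulated with the agonist NPW; 0% = agonist with vehicle and 100% = vehicle without agonist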
# EBV gp42 block: blocks Epstein-Barr virus glycoprotein 42 binding; Fluorescence polarization binding assay, mP read-out; 220,000 compounds, 0.42% hits; AID 1085; inhibition, % (tested at 21.74 µM); in the data active = inhibition above about 50%
# Target sequence (Q1HVG2 whole entry, looked up): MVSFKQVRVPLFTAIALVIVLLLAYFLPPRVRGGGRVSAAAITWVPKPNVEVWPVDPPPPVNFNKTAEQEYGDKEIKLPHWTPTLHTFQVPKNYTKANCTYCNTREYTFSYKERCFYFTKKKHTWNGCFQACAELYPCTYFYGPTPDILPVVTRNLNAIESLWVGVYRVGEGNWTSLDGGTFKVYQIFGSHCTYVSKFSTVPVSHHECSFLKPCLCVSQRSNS
# NS3 helicase inh: blocks Hepatitis C virus NS3 helicase unwinding; AID 1800; NS3 helicase DNA unwinding, Cy5 molecular beacon fluorescence; inhibition, % at 10.9 µM; 290,000 compounds, 0.56% hits;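 active = inhibition above the mean of all tested compounds plus 3 SD, set per campaign, cut at about 35% in these data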;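 note: 0% = DMSO wells and 100% = thioflavine S control wells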
#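 assay system = NS3 helicase fragment of HCV | buffer or medium = MOPS pH 6.5, MgCl2, DTT, Tween20, BSA | timing = 60 min unwinding reaction at 25 °C after ATP addition | signal = Cy5 beacon fluorescence read at start and 1 h | read-out basis = % inhibition of unwinding | control set = low DMSO, high thioflavine S at 110 µM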
# HCV core dimer: HCV core protein dimerization inhibition; inhibition, % at 5 µM; TR-FRET GST/Flag-core106 dimerization, 1536-well; 300,000 compounds, 0.33% hits;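 active = inhibition above the mean of all tested compounds plus 3 SD, set per screening campaign, cut at about 45% in these data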
#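 Assay system – GST-tagged and Flag-tagged HCV core protein residues 1-106 · Quantity – core106 proteins, GST 13.5 nM and Flag 17 nM · Benchmarks – unlabelled core106 and no-GST-core106 wells · Read-out basis – percent inhibition of core106 dimerization signal · Detection – time-resolved FRET, ex 340 nm, em 617 and 671 nm · Schedule – 4 h at 22.5 °C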
# ZTA DNA inh: blocks Epstein-Barr virus ZTA, an EBNA-1 counter-screen. 320,000 compounds, 0.15% hits. AID 2234. ZTA-DNA binding, fluorescence polarization. inhibition, % at 11 µM. P03206; in the data active = inhibition above about 33%
# Target sequence (P03206 whole entry, looked up): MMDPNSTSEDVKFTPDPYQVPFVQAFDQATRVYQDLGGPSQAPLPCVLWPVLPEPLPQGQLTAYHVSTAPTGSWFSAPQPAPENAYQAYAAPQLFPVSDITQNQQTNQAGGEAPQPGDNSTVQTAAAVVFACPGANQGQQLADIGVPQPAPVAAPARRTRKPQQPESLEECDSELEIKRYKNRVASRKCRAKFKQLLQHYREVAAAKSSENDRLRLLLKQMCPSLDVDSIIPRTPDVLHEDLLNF
# EBNA-1 inhibitor: blocks EBNA-1 binding to DNA | EBNA-1 DNA binding, fluorescence polarization | inhibition, % at 14.8 µM | 300,000 compounds, 0.34% hits | AID 1950; in the data active = inhibition above about 28%
# * hit, by the source's call; / = not tested or not shown; + = active, no number.
SMILES,GPR7 antag,EBV gp42 block,NS3 helicase inh,HCV core dimer,ZTA DNA inh,EBNA-1 inhibitor
O=C(Cc1cccc2ccccc12)N/N=C/c1ccc(OC(=O)/C=C/c2ccco2)cc1,0.0,0.0,15.3,64.8*,-6.5,5.8
Cc1ccc(OCc2nnc(SCC(=O)NCc3ccco3)n2C)cc1,-5.0,-14.9,9.3,-5.0,-21.9,3.4
Cc1cc(C)c(C(=O)COC(=O)c2cccnc2Cl)c(C)c1,-15.0,7.3,-5.0,-1.5,5.5,-5.7
O=C(O)CCN1C(=O)C(=C2CCCCCC2)SC1=S,1.7,-19.3,11.4,4.5,10.0,0.3
COC(=O)c1cc(CNC(=O)CCCSc2ccccc2)ccc1OC,-10.2,/,5.2,/,/,/
Cn1c(=O)c2c(nc(NCc3ccccc3)n2C)n(C)c1=O,-13.1,-6.2,1.0,3.5,21.9,10.8
CCOC(=O)C1=C(COC(=O)COc2ccccc2C#N)NC(=O)NC1C (centres undefined),/,/,/,-4.1,-12.7,-2.1
N#C/C(=C\Nc1ccccc1O)c1nc2ccccc2o1,0.9,-6.5,4.7,-5.0,-11.0,5.2
COc1ccccc1NC(=O)/C(C#N)=C/c1cc([N+](=O)[O-])ccc1N1CCCC1,-4.4,160.8*,7.2,16.2,9.2,0.6
Cc1ccc(CSC2=Nc3ccccc3C3=NC(CC(=O)NCc4ccco4)C(=O)N23)cc1 (centres undefined),3.3,4.5,30.5,64.2*,2.4,2.2
Cc1ccc(NC(=O)C(C)c2ccc([N+](=O)[O-])cc2)cc1Cl (centres undefined),40.1*,11.0,12.2,-2.9,-23.7,-6.4
CCOC(=O)C1CCCN(C(=O)c2cnn3c(C(F)F)cc(-c4ccc(C)cc4)nc23)C1 (centres undefined),19.0*,-2.3,-5.2,15.3,19.0,-1.6
CCSC1=NSC2=NC(=O)/C(=C\c3coc4ccccc4c3=O)C(=N)N12,10.4,88.4*,19.4,10.6,-4.7,2.4
Cc1cccc2cc3c(N)c(C(=O)Nc4ccc(N5CCOCC5)cc4)sc3nc12,-10.1,5.1,2.5,-24.1,-2.8,-3.2
CC(C)NC(=O)/C=C/C(=O)O,2.7,-8.0,1.2,0.7,-7.0,2.2
COc1cc(/C=C2/C(=O)c3cccc([N+](=O)[O-])c3C2=O)c(Br)cc1O,-5.6,54.3*,19.6,12.7,9.1,6.9
C=CCn1c(SCC(=O)NC2CCCC2)nc2scc(-c3ccco3)c2c1=O,-9.4,-27.9,25.5,54.6*,0.9,-6.2
Cn1cc(CN2CCCC(C(=O)Nc3cccc(-n4cccn4)c3)C2)cn1 (centres undefined),0.2,/,0.7,5.4,-3.4,2.1
Cn1cc(CN2CCCC(C(=O)c3cc(F)ccc3F)C2)c2ccccc21 (centres undefined),2.8,-3.9,-11.9,1.6,7.2,-10.4
Cc1ccc[n+](-c2[nH]c(=O)sc2/C=N/NC(=O)c2ccccc2[O-])c1,-9.9,52.9*,11.6,-4.7,6.2,9.1
CCOC(=O)c1nn(-c2sc(C(=O)OC)c(C)c2C(=O)OC)cc1O,18.8*,-2.0,-0.1,-3.9,12.1,-3.2
CCN(CC)c1ccc(C2Nc3cccc4cccc(c34)N2)cc1,-12.2,/,-3.1,-4.5,16.9,17.6
CCCCCCOC(=O)C(C#N)c1nc2ccccc2nc1N1CCOCC1 (centres undefined),-0.6,99.3*,-3.5,3.6,1.9,-5.0
CC(C)NCc1nnc(-c2ccccc2Cl)o1,6.8,0.0,15.5,1.6,0.6,1.9
NC(=S)N1OC[C@@H]2COc3ccc4ccccc4c3[C@@H]21,16.4*,-0.1,-4.5,-12.3,-14.3,-6.1
COc1ccc(Nc2cc(C(=O)NCc3ccccn3)c3ccccc3n2)c(OC)c1,-9.6,4.5,7.5,-14.9,0.7,8.4
Cn1ccnc1SCC(=O)Nc1sccc1C#N,-2.1,-1.6,8.8,70.6*,-3.9,-0.5
Cc1ccc(-n2c(SCC(=O)NCc3ccco3)nc3sc4c(c3c2=O)CC(C)(C)SC4)cc1,-10.7,-4.3,28.6,67.7*,-2.4,-10.6
Cc1ccc2[nH]c(C(=O)N3CCOCC3)cc2c1,-6.4,/,0.2,0.6,-14.0,-7.2
c1ccc(CNc2nc(NCc3ccccc3)c3ccccc3n2)cc1,74.1*,11.8,-39.2,-2.1,2.5,-8.1

# Assay outcomes: PubChem BioAssay, several laboratories
